Measured values: article PMC7496803 (Chemistry (Weinheim an Der Bergstrasse, Germany), 2020)

Key:
[1] = in MeOH; cited from earlier work
HeLa cells = assay: Phototoxicity, resazurin cell viability assay after 525 nm irradiation; type: cell-based
How it was run: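 HeLa, 2×10^4 per well in DMEM (2.5 % FBS), 21 h before dosing. Turn-off or turn-on peptide photosensitizers in water/12.5 % MeCN, 4.00–0.03 μm final, triplicate, 2 h. Irradiated at 525 nm by LED array, 69.4±0.6 W m−2 for 160 s, then 18 h. Resazurin fluorescence viability; IC50 by four-parameter variable-slope log(inhibitor)–response fit; untreated and vehicle controls; ≥2 independent experiments.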

PC-3 cells = assay: Phototoxicity, resazurin cell viability assay after 525 nm irradiation; type: cell-based

| Compound | Φ Δ of the reference photosensitizers [1] | phototoxicity variation turn-off/turn-on (IC50 6OFF / IC50 6ON) (HeLa cells) [fold] | OFF/ON ratio (IC50 6OFF / IC50 6ON) (PC-3 cells) [fold] |
| --- | --- | --- | --- |
| O=C([O-])c1c(Cl)c(Cl)c(Cl)c(Cl)c1-c1c2cc(I)c(=O)c(I)c-2oc2c(I)c([O-])c(I)cc12.[Na+].[Na+] [rose bengal] | 0.76 |  |  |
| Erythrosine B | 0.6 |  |  |
| CCCCCCCCCCCCCCCC(=O)NCCCC[C@H](NC(=O)[C@H](CSCC(=O)NCc1cn(CCOc2ccc(C3=C4C(C)=C(I)C(C)=[N+]4[B-](F)(F)n4c(C)c(I)c(C)c43)cc2)nn1)NC(=O)c1ccc(-c2nnc(C)c3c2CCC(O)CCC3)cc1)C(=O)N[C@@H](CCCNC(=N)N)C(=O)N[C@@H](CCCNC(=N)N)C(=O)N[C@@H](CCCNC(=N)N)C(=O)N[C@@H](CCCNC(=N)N)C(N)=O (stereo partly shown) [6ON, [TCO:Tz]‐C(2I‐BODIPY)‐K(PA)RRRR‐CONH2] |  | 3.8 | 3.3 |
